Test results as given in ChEMBL document CHEMBL1142739, “Development of spin-labeled probes for adenosine receptors” (J Med Chem, 2005).

How the values were obtained:
Adenosine receptor A1 [1] = target: T1, Adenosine receptor A1 (Rattus norvegicus, UniProt P25099); assay: Inhibition of [3H]R-PIA binding to adenosine A1 receptor
T1 sequence (P25099 whole entry): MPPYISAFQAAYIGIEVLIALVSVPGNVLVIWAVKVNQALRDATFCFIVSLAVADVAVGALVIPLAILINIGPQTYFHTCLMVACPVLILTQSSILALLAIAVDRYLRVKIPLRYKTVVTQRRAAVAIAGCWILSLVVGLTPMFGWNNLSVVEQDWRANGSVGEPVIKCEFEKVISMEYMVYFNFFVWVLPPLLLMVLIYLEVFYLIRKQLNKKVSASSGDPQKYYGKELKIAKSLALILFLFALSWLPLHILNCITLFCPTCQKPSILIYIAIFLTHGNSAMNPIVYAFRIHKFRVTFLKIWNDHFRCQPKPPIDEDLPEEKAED
Method in brief: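 Competition binding on rat brain cortical membranes as the A1 source. Where no Ki was reached, percent inhibition of radioligand binding was reported at 1 or 10 µM test compound.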

Adenosine receptor A2a [2] = target: T2, Adenosine receptor A2a (Rattus norvegicus, UniProt P30543); assay: Inhibition of [3H]NECA binding to adenosine A2a receptor
Method in brief: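 Competition binding on rat brain striatal membranes as the A2A source. Where no Ki was reached, percent inhibition of radioligand binding was reported at 1 or 10 µM test compound.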

Adenosine receptor A3 = target: T3, Adenosine receptor A3 (Homo sapiens, UniProt P0DMS8); assay: Inhibition of [3H]PSB-11 binding to adenosine A3 receptor
T3 sequence (P0DMS8 whole entry): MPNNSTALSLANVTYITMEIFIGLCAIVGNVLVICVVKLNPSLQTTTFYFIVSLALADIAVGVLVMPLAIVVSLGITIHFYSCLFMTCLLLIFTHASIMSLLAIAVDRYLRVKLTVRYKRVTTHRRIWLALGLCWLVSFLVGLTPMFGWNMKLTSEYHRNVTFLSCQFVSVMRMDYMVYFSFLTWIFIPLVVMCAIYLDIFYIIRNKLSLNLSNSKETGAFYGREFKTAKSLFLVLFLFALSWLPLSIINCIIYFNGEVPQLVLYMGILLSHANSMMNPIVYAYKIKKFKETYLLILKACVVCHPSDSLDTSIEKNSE

Adenosine receptor A2a [3] = target: T2, Adenosine receptor A2a; assay: Inhibition of [3H]MSX-2 binding to adenosine A2a receptor
Adenosine receptor A2b [4] = target: T4, Adenosine receptor A2b (Homo sapiens, UniProt P29275); assay: Inhibition of [3H]PSB-298 binding to adenosine A2b receptor
T4 sequence (P29275 whole entry): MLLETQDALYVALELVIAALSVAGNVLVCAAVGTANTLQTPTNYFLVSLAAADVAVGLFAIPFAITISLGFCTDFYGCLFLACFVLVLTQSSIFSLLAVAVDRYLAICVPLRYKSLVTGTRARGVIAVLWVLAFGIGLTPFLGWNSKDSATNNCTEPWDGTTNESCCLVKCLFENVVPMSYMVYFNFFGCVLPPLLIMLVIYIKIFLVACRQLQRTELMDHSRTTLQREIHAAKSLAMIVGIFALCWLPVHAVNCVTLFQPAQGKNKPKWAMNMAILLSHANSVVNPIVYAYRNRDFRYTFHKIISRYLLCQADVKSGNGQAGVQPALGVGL

Adenosine receptor A1 [5] = target: T1, Adenosine receptor A1; assay: Inhibition of [3H]CCPA binding to adenosine A1 receptor
Method in brief: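 Radioligand competition assay; rat brain cortical membranes as the receptor source.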

[6] = target: T5, Adenosine receptor A2b (Homo sapiens) (UniProt P29275); assay: Percent inhibition of [3H]PSB-298 binding to adenosine A2b receptor at 10 uM
T5 sequence (whole entry): T4 sequence (P29275 whole entry)
Method in brief: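 Radioligand competition assay; membranes from CHO cells stably expressing the human receptor. Percent inhibition of radioligand binding is reported at the stated test concentration.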

[7] = target: T6, Adenosine receptor A3 (Homo sapiens) (UniProt P0DMS8); assay: Percent inhibition of [3H]PSB-11 binding to adenosine A3 receptor at 10 uM
T6 sequence (whole entry): T3 sequence (P0DMS8 whole entry)
Method in brief: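 Radioligand competition assay; membranes from HEK cells stably expressing the human receptor. Percent inhibition of radioligand binding is reported at the stated test concentration.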

Adenosine receptor A2b [8] = target: T4, Adenosine receptor A2b; assay: Inhibition of [3H]ZM-241380 binding to adenosine A2b receptor

T2 sequence (P30543 whole entry): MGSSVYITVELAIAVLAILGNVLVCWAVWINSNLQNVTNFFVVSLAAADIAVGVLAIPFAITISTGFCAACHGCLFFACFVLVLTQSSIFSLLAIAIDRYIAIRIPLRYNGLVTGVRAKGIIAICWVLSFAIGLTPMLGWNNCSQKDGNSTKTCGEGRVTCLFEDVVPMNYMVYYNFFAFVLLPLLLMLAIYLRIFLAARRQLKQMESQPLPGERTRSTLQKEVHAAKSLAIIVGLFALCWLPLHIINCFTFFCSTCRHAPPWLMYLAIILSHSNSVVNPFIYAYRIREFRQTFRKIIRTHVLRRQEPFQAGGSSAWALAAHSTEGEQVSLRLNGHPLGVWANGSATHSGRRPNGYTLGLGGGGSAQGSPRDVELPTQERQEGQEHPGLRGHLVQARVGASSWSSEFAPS

Row | Structure (SMILES) | Ki (Adenosine receptor A1 [1]) [nM] | Ki (Adenosine receptor A2a [2]) [nM] | Ki (Adenosine receptor A3) [nM] | Ki (Adenosine receptor A2a [3]) [nM] | Ki (Adenosine receptor A2b [4]) [nM] | Ki (Adenosine receptor A1 [5]) [nM] | inhibition [6] [%] | inhibition [7] [%] | Ki (Adenosine receptor A2b [8]) [nM]
1 | CCCn1c(=O)c2[nH]c(C3CCCC3)nc2n(Cc2ccccc2)c1=O | 8.7 | 511 | 54.6 |  |  |  |  |  | 
2 | CCCn1c(=O)c2nc(C3CCCC3)[nH]c2n(CC2=CC(C)(C)N([O])C2(C)C)c1=O |  |  | 1700 | 8780 | > 1000 | 5.47 | 23 |  | 
3 | CCCn1c(=O)c2nc(C3=CC(C)(C)N([O])C3(C)C)[nH]c2n(CCC)c1=O |  |  | ~10000 | 3800 | 3100 | 8.23 |  | 47 | 
4 | CCCn1c(=O)c2nc(C3CC(C)(C)N([O])C(C)(C)C3)[nH]c2n(CCC)c1=O |  |  | ~10000 | 6750 | > 10000 | 160 |  |  | 
5 | CCCCn1c(=O)[nH]c2[nH]c(-c3ccc(OCC(=O)Nc4ccc(CC(=O)O)cc4)cc3)nc2c1=O |  |  | 676 | 479 |  | 41 |  |  | 5.3
